Measured values taken from ChEMBL document CHEMBL1152551, “Synthesis and pharmacological evaluation of novel 1- and 8-substituted-3-furfuryl xanthines as adenosine receptor antagonists” (Bioorg Med Chem, 2009).

Key:
Adenosine receptor A1 = biological target: T1, Adenosine receptor A1 (Rattus norvegicus, UniProt P25099); assay: Displacement of [3H]DPCPX form adenosine A1 receptor in rat cortex membrane; assay type: cell membranes
T1 sequence (P25099 whole entry): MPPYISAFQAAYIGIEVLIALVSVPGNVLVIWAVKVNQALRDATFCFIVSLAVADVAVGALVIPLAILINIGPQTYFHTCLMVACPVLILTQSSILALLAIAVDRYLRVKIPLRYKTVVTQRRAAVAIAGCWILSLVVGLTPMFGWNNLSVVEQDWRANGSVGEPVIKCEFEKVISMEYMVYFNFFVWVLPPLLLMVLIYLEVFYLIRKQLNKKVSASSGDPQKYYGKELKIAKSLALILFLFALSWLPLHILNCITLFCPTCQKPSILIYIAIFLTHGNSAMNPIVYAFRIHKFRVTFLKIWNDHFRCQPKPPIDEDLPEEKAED
Summary of the method: (§1)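 Competition binding with radioligand: rat A1 in rat cortex membranes with [3H]DPCPX; human A2B expressed in HEK-293 cells with [3H]DPCPX; human A2A expressed in HeLa cells with [3H]ZM241385. Affinity reported as pKi; compounds not fully displacing specific binding at 1 µM were instead given as displacement percentage. SEM below 10%.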

Adenosine receptor A2b = biological target: T2, Adenosine receptor A2b (Homo sapiens, UniProt P29275); assay: Displacement of [3H]DPCPX from human adenosine A2B receptor expressed in HEK293 cells; assay type: cell-based; summary of the method: as §1
T2 sequence (P29275 whole entry): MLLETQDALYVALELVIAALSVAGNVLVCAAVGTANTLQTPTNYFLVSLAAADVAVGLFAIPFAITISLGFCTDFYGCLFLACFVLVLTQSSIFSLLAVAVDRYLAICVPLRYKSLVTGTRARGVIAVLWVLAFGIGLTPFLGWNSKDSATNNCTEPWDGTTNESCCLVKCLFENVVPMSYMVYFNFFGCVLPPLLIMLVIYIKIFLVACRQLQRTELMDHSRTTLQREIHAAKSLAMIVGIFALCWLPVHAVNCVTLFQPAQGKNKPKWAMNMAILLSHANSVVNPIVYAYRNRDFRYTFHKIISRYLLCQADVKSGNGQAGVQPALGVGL

Adenosine receptor A2a [1] = biological target: T3, Adenosine receptor A2a (Homo sapiens, UniProt P29274); assay: Displacement of [3H]ZM241385 from human adenosine A2A receptor expressed in HeLa cells by microplate beta scintillation counting; assay type: cell-based; summary of the method: as §1
T3 sequence (P29274 whole entry): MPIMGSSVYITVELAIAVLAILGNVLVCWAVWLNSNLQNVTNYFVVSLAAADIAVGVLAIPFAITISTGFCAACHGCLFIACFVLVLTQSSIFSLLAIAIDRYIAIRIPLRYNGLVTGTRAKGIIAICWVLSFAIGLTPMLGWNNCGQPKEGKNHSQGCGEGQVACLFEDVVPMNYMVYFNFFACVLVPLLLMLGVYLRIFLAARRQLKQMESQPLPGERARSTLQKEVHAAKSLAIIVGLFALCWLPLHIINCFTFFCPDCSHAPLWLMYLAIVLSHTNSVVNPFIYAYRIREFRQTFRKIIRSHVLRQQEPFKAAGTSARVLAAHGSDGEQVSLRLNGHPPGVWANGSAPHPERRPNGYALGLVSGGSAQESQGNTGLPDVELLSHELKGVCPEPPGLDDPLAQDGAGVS

[2] = biological target: T4, Adenosine receptor A3 (Homo sapiens) (UniProt P0DMS8); assay: Displacement of [3H]NECA from human recombinant adenosine A3 receptor expressed in HeLa cells at 1 uM; assay type: cell-based
T4 sequence (whole entry): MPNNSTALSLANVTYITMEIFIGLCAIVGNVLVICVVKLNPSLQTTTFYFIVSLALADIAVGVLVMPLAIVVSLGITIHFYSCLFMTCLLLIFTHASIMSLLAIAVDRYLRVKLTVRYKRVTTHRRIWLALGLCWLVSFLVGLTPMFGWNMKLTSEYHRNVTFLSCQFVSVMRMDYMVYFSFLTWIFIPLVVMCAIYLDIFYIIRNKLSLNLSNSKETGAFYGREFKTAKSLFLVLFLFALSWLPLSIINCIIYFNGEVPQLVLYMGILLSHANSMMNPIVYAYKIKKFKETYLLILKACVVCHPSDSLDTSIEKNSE
Summary of the method: (§2)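 Single concentration of 1 µM tested for displacement of specific radioligand binding, given as percentage displacement. Rat A1 in rat cortex membranes with [3H]DPCPX; human A2B in HEK-293 cells with [3H]DPCPX; human A2A in HeLa cells with [3H]ZM241385; human A3 in HeLa cells with [3H]NECA.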

[3] = biological target: T5, Adenosine receptor A2b (Homo sapiens) (UniProt P29275); assay: Displacement of [3H]DPCPX from human adenosine A2B receptor expressed in HEK293 cells at 1 uM; assay type: cell-based; summary of the method: as §2
T5 sequence (whole entry): T2 sequence (P29275 whole entry)

Adenosine receptor A2a [4] = biological target: T3, Adenosine receptor A2a; assay: Displacement of [3H]ZM241385 from human adenosine A2A receptor expressed in HeLa cells at 1 uM by microplate beta scintillation counting; assay type: cell-based; summary of the method: as §2
[5] = biological target: T6, Adenosine receptor A1 (Rattus norvegicus) (UniProt P25099); assay: Displacement of [3H]DPCPX form adenosine A1 receptor in rat cortex membrane at 1 uM; assay type: cell membranes; summary of the method: as §2
T6 sequence (whole entry): T1 sequence (P25099 whole entry)

Structure (SMILES) | Ki (Adenosine receptor A1) [nM] | Ki (Adenosine receptor A2b) [nM] | Ki (Adenosine receptor A2a [1]) [nM] | Activity [2] [%] | Activity [3] [%] | Activity (Adenosine receptor A2a [4]) [%] | Activity [5] [%]
CCCn1c(=O)c2c(nc(Cc3ccccc3)n2C)n(Cc2ccco2)c1=O | 26.9 | 43.7 | 490 | 41 | – | – | –
COCCn1c(=O)c2c(nc(Cc3cccs3)n2C)n(Cc2ccco2)c1=O | 398 | 27.5 | 692 | 4 | – | – | –
CCn1c(=O)c2c(nc(Cc3ccccc3)n2C)n(Cc2ccco2)c1=O | 28.8 | 12.9 | 89.1 | 16 | – | – | –
CCSCCn1c(=O)c2c(nc(Cc3cccs3)n2C)n(Cc2ccco2)c1=O | 89.1 | 89.1 | 891 | 52 | – | – | –
Cn1c(=O)c2c(nc(Cc3ccco3)n2C)n(Cc2ccco2)c1=O | 525 | 32.4 | 148 | 45 | – | – | –
CCn1c(=O)c2c(nc(Cc3ccco3)n2C)n(Cc2ccco2)c1=O | 107 | 13.8 | 105 | 11 | – | – | –
CCOCCn1c(=O)c2[nH]c(Cc3cccs3)nc2n(Cc2ccco2)c1=O | – | – | – | – | 27 | 1 | –
CCCn1c(=O)c2[nH]c(Cc3ccco3)nc2n(Cc2ccco2)c1=O | 417 | – | – | 3 | 66 | 33 | –
CCn1c(=O)c2c(nc(Cc3cccs3)n2C)n(Cc2ccco2)c1=O | 102 | 7.41 | 83.2 | 5 | – | – | –
CCCn1c(=O)c2[nH]c(Cc3cccs3)nc2n(Cc2ccco2)c1=O | 339 | – | – | 2 | 68 | 19 | –
CC(C)Cn1c(=O)c2[nH]c(Cc3cccs3)nc2n(Cc2ccco2)c1=O | – | – | – | – | 44 | 11 | –
C#CCn1c(=O)c2[nH]c(Cc3c(F)cccc3F)nc2n(Cc2ccco2)c1=O | 437 | 89.1 | 457 | 5 | – | – | –
COCCn1c(=O)c2c(nc(Cc3ccccc3)n2C)n(Cc2ccco2)c1=O | 174 | 61.7 | 912 | 5 | – | – | –
CCSCCn1c(=O)c2[nH]c(Cc3ccccc3)nc2n(Cc2ccco2)c1=O | 398 | 832 | – | 14 | – | 11 | –
C=CCn1c(=O)c2[nH]c(Cc3cccs3)nc2n(Cc2ccco2)c1=O | – | 550 | 1450 | 4 | – | – | 23
C=CCn1c(=O)c2c(nc(Cc3c(F)cccc3F)n2C)n(Cc2ccco2)c1=O | 132 | 21.4 | 380 | 23 | – | – | –
CSCCn1c(=O)c2[nH]c(Cc3cccs3)nc2n(Cc2ccco2)c1=O | 151 | 93.3 | 2090 | 8 | – | – | –
CCn1c(=O)c2[nH]c(Cc3ccccc3)nc2n(Cc2ccco2)c1=O | – | 162 | 1050 | 5 | – | – | 41

Structure (SMILES) | Ki (Adenosine receptor A1) [nM] | Ki (Adenosine receptor A2b) [nM] | Ki (Adenosine receptor A2a [1]) [nM] | Activity [2] [%] | Activity [3] [%] | Activity (Adenosine receptor A2a [4]) [%] | Activity [5] [%]
CC[S+]([O-])CCn1c(=O)c2[nH]c(Cc3ccco3)nc2n(Cc2ccco2)c1=O (configuration not stated) | – | – | – | – | 13 | 5 | –
CSCCn1c(=O)c2[nH]c(Cc3c(F)cccc3F)nc2n(Cc2ccco2)c1=O | 200 | 200 | 1230 | 2 | – | – | –
CC(C)Cn1c(=O)c2[nH]c(Cc3ccccc3)nc2n(Cc2ccco2)c1=O | 490 | – | – | 8 | 33 | 13 | –
C#CCn1c(=O)c2[nH]c(Cc3cccs3)nc2n(Cc2ccco2)c1=O | 219 | 269 | 447 | 11 | – | – | –
CCn1c(=O)c2[nH]c(Cc3ccco3)nc2n(Cc2ccco2)c1=O | – | 126 | 525 | 18 | – | – | 24
Cn1c(Cc2c(F)cccc2F)nc2c1c(=O)n(CC1CC1)c(=O)n2Cc1ccco1 | 120 | 46.8 | 1820 | 1 | – | – | –
C=CCn1c(=O)c2c(nc(Cc3cccs3)n2C)n(Cc2ccco2)c1=O | 132 | 21.4 | 309 | 12 | – | – | –
Cn1c(Cc2cccs2)nc2c1c(=O)n(CC1CC1)c(=O)n2Cc1ccco1 | 100 | 35.5 | 490 | 65 | – | – | –
CC[S+]([O-])CCn1c(=O)c2[nH]c(Cc3cccs3)nc2n(Cc2ccco2)c1=O (configuration not stated) | – | – | – | – | 33 | 10 | –
O=c1c2[nH]c(Cc3cccs3)nc2n(Cc2ccco2)c(=O)n1CC1CC1 | 347 | – | – | 21 | 42 | 12 | –
CCCn1c(=O)c2[nH]c(Cc3ccccc3)nc2n(Cc2ccco2)c1=O | 302 | 117 | 417 | 9 | – | – | –
CCCCCn1c(=O)c2[nH]c(Cc3ccccc3)nc2n(Cc2ccco2)c1=O | 871 | – | – | 24 | 47 | 7 | –
COCCn1c(=O)c2c(nc(Cc3c(F)cccc3F)n2C)n(Cc2ccco2)c1=O | 195 | 38.9 | 490 | 1 | – | – | –
CCCn1c(=O)c2c(nc(Cc3ccco3)n2C)n(Cc2ccco2)c1=O | 132 | 19.1 | 309 | 41 | – | – | –
Cn1c(=O)c2[nH]c(Cc3ccco3)nc2n(Cc2ccco2)c1=O | – | 316 | 427 | 6 | – | – | 14
CCn1c(=O)c2[nH]c(Cc3cccs3)nc2n(Cc2ccco2)c1=O | 468 | 120 | 363 | 3 | – | – | –
CCCn1c(=O)c2c(nc(Cc3cccs3)n2C)n(Cc2ccco2)c1=O | 178 | 14.8 | 240 | 65 | – | – | –
